Results of several laboratories.
Compare with care: the assays were run in different laboratories.
Action: inhibitor
rep main protease: Replicase polyprotein 1ab, main protease (rep, Severe acute respiratory syndrome coronavirus 2, UniProt P0DTD1)
rep methyltransferase: Replicase polyprotein 1ab, methyltransferase (rep, Severe acute respiratory syndrome coronavirus 2, UniProt P0DTD1)
rep papain-like protease: Replicase polyprotein 1ab, papain-like protease (rep, Severe acute respiratory syndrome coronavirus 2, UniProt P0DTD1)

SMILES | target | assay | setting | IC50 [µM]
COC(=O)N[C@H](C(=O)N[C@@H](Cc1ccccc1)[C@@H](O)CN(Cc1ccc(-c2ccccn2)cc1)NC(=O)[C@@H](NC(=O)OC)C(C)(C)C)C(C)(C)C | rep main protease | enzyme activity in cells |  | > 60
Oc1c(Cl)cc(Cl)c(Cl)c1Cc1c(O)c(Cl)cc(Cl)c1Cl | rep methyltransferase | enzyme activity |  | 8.65
O=C(Oc1cncc(Cl)c1)c1cc2c(Cl)cc(Cl)cc2[nH]1 | rep main protease | enzyme activity |  | 0.0233
Cc1nocc1C(=O)N1Cc2ccccc2[C@@H](CNC(=O)c2cncc3ccc(F)cc23)C1 | rep main protease | enzyme activity |  | 56.8
Cc1ccc(-c2nc(N3CCOCC3)s[n+]2-c2ccccc2)cc1 | rep main protease | enzyme activity |  | 0.353
CC(Cc1ccc(O)c(O)c1)C(C)Cc1ccc(O)c(O)c1 (stereo not drawn) | rep methyltransferase | enzyme activity |  | 10.3
CC(=O)N[C@@H](CS)C(=O)O | rep main protease | enzyme activity |  | > 450
Cc1ccc2[nH]ncc2c1C(=O)NC[C@H]1Cc2ccccc2CN1C(=O)C[C@H](C)c1ccco1 | rep main protease | enzyme activity |  | 56.9
O=c1[nH]nc(Sc2ncc([N+](=O)[O-])s2)n1-c1ccc2c(c1)OCCO2 | rep main protease | enzyme activity |  | 0.3
CCCCCC/C=C\CCCCCCCCCc1cc(O)cc(O)c1 | rep main protease | enzyme activity | with preincubation | > 100
CCOC(=O)c1c(NC(=O)c2ccc3c(c2)CC(c2ccccc2)OC3=O)sc(C)c1C (stereo not drawn) | rep methyltransferase | enzyme activity |  | 47.9
CC(C)c1nc(CN(C)C(=O)N[C@@H](CCN2CCOCC2)C(=O)N[C@H](CC[C@H](Cc2ccccc2)NC(=O)OCc2cncs2)Cc2ccccc2)cs1 | rep main protease | enzyme activity in cells |  | > 20
C[S+]([O-])CCCCN=C=S (stereo not drawn) | rep main protease | enzyme activity |  | 5.5
O=C1c2ccccc2NC(c2cc(Cl)ccc2O)N1N=Cc1cc(Cl)ccc1O (stereo not drawn) | rep main protease | enzyme activity in cells |  | 10
CC(C)c1cccc(NC(=O)C2CC(=O)Nc3ccccc32)c1 (stereo not drawn) | rep main protease | enzyme activity |  | 3.72
CC(C)c1nnc(NC(=O)c2cccc(N3C(=O)c4ccccc4C3=O)c2)s1 | rep methyltransferase | enzyme activity |  | 35.6
COc1cc(C[C@@H](C)[C@@H](C)Cc2cc(O)c(OC)c(OC)c2)cc(O)c1OC | rep main protease | enzyme activity, FRET |  | 3.07
Oc1ccc(O)cc1 | rep methyltransferase | enzyme activity |  | 12.2
Cc1cccc2c3c(ccc12)C1=C(C(=O)C3=O)[C@@H](C)CO1 | rep papain-like protease | enzyme activity, FRET | pH 7.5 | 33
Cc1c(O)cccc1C(=O)N[C@@H](CSc1ccccc1)[C@H](O)CN1C[C@H]2CCCC[C@H]2C[C@H]1C(=O)NC(C)(C)C | rep main protease | enzyme activity |  | > 240
CN(CCCN1c2ccccc2CCc2ccccc21)CC(=O)c1ccc(Cl)cc1 | rep main protease | enzyme activity |  | 11.4
N#CC(C(N)=O)=C1Oc2c(cc(O)cc2-c2ccc(Cl)c(Cl)c2)S1 | rep methyltransferase | enzyme activity |  | 45
Cc1cccc(C)c1OCC(=O)N[C@@H](Cc1ccccc1)[C@@H](O)C[C@H](Cc1ccccc1)NC(=O)[C@H](C(C)C)N1CCCNC1=O | rep main protease | enzyme activity in cells |  | > 20

SMILES | target | assay | setting | IC50 [µM]
CC(=O)O/N=C1/C(=O)N(Cc2cc(Cl)ccc2Cl)c2ccc(Cl)cc21 | rep main protease | enzyme activity |  | 17.9
O=C1c2ccccc2NC(c2cc([N+](=O)[O-])ccc2O)N1N=Cc1cc([N+](=O)[O-])ccc1O (stereo not drawn) | rep main protease | enzyme activity in cells |  | > 40
O=c1oc2c(cc1O)oc(=O)c1cc(O)c(O)c(O)c12 | rep methyltransferase | enzyme activity |  | 24.1
O=C(CC1Sc2ncnn2C1=O)Nc1ccc(Br)cc1 (stereo not drawn) | rep main protease | enzyme activity, fluorescence |  | > 20
CC(C)C[C@H](NC(=O)OCc1ccccc1)C(=O)N(C)N(C#N)CCC(N)=O | rep main protease | enzyme activity |  | 1.45
COC(=O)C1=C(C)NC(C)=C(C(=O)OCCN2CCN(C(c3ccccc3)c3ccccc3)CC2)C1c1cccc([N+](=O)[O-])c1 (stereo not drawn) | rep main protease | enzyme activity in cells |  | > 10
O=C1c2ccccc2NC(c2cc(Br)ccc2O)N1N=Cc1cc(Br)ccc1O (stereo not drawn) | rep main protease | enzyme activity in cells |  | > 40
Sc1ncnc2nc[nH]c12 | rep papain-like protease | enzyme activity, FRET | pH 7.5 | > 60
O=c1c2ccccc2[se]n1-c1cccc2cccnc12 | rep main protease | enzyme activity, FRET |  | 2.6
Cc1cccc(C)c1OCC(=O)N[C@@H](Cc1ccccc1)[C@@H](O)C[C@H](Cc1ccccc1)NC(=O)[C@H](C(C)C)N1CCCNC1=O | rep main protease | enzyme activity |  | 206
CN(C)[C@@H]1C(O)=C(C(N)=O)C(=O)[C@@]2(O)C(O)=C3C(=O)c4c(O)cccc4[C@@](C)(O)[C@H]3[C@H](O)[C@@H]12 | rep main protease | enzyme activity in cells |  | > 60
CC[N+](C)(CC)CCC[n+]1c(-c2ccccc2)c2cc(N)ccc2c2ccc(N)cc21 | rep main protease | enzyme activity |  | > 20
C[C@H]1[C@H](OC(=O)CCC(=O)O)O[C@@H]2O[C@@]3(C)CC[C@H]4[C@H](C)CC[C@@H]1[C@@]24OO3 | rep main protease | enzyme activity in cells |  | 2.41
CCOc1nc2cccc(C(=O)O)c2n1Cc1ccc(-c2ccccc2-c2nnn[nH]2)cc1 | rep main protease | enzyme activity in cells |  | > 60
COCCn1c2c([n+](Cc3cnccn3)c1C)C(=O)c1ccccc1C2=O | rep papain-like protease | enzyme activity, FRET | pH 7.5 | 20.2
O=C(Cn1nnc2ccccc21)Nc1ccccc1N1CCc2sccc2C1 | rep main protease | enzyme activity, FRET |  | > 100
O=C(O)c1nnn(-c2nccs2)c1-c1ccc2c(c1)OCO2 | rep methyltransferase | enzyme activity |  | 55.8
COc1cc(C[C@@H](C)[C@@H](C)Cc2ccc(O)c(OC)c2)ccc1O | rep papain-like protease | enzyme activity, FRET |  | 4.24
CCc1ccc(/C=C/C(=O)Nc2ccc(C(C)=O)cc2)o1 | rep main protease | enzyme activity |  | 5
CC(C)C[C@H](NC(=O)[C@@H](NC(=O)OCc1ccccc1)C(C)(C)C)C(=O)N(C)N(C#N)CCC(N)=O | rep main protease | enzyme activity |  | 0.775
CCN(CC)S(=O)(=O)c1cccc(-n2sc3ccccc3c2=O)c1 | rep main protease | enzyme activity |  | > 20
Nc1ccc(C(=O)N2CC3(CCC3)C[C@H]2CNC(=O)c2cncc3ccccc23)cc1O | rep main protease | enzyme activity |  | 29.6
